In ChEMBL document CHEMBL1147905, “Novel thyroid hormone receptor antagonists with an N-alkylated diphenylamine skeleton” (Bioorg Med Chem, 2007):
Activity calls are given as the source filed them. The rule behind the calls is not given here.

Experiments:
Format in all cases: functional, cell-based
Conditions in all cases: COS-1
[1] = target: T1, Thyroid hormone receptor alpha (Homo sapiens) (UniProt P10827); assay: Agonist activity at human thyroid hormone receptor alpha-1 expressed in COS1 cells by transactivation assay after 40 hrs
T1 sequence (whole entry): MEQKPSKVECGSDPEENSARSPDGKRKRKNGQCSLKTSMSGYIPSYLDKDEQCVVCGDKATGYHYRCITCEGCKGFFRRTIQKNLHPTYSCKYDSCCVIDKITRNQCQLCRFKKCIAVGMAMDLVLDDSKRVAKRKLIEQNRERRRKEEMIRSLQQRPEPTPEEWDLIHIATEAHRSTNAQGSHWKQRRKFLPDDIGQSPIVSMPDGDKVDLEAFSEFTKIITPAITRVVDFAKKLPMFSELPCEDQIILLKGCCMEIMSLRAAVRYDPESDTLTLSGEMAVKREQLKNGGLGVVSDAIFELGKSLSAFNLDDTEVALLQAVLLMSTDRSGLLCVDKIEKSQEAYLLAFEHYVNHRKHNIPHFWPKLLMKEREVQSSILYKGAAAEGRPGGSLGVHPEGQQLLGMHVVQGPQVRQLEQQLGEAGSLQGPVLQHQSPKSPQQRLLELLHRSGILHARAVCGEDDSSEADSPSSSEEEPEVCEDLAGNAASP
Outline: (§1)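 COS-1 cells were seeded at 8 × 10⁴ per well in 5% FBS/DMEM and grown overnight at 37 °C, 5% CO₂. In serum-free DMEM with Lipofectamine 2000 they were transfected with pCMX-hTRα1 (α1) or pCDNA-hTRβ1 (β1) (100 ng), (TREpal)₃-TKLUC reporter (200 ng) and pCMVβ reference. After 4–5 h, charcoal-dextran FBS medium and compounds (final 0.5% EtOH) were added for 40 h. Read-out was luciferase normalised to β-galactosidase.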

[2] = target: T2, Thyroid hormone receptor beta (Homo sapiens) (UniProt P10828); assay: Agonist activity at human thyroid hormone receptor beta-1 expressed in COS1 cells by transactivation assay after 40 hrs; outline: as §1
T2 sequence (whole entry): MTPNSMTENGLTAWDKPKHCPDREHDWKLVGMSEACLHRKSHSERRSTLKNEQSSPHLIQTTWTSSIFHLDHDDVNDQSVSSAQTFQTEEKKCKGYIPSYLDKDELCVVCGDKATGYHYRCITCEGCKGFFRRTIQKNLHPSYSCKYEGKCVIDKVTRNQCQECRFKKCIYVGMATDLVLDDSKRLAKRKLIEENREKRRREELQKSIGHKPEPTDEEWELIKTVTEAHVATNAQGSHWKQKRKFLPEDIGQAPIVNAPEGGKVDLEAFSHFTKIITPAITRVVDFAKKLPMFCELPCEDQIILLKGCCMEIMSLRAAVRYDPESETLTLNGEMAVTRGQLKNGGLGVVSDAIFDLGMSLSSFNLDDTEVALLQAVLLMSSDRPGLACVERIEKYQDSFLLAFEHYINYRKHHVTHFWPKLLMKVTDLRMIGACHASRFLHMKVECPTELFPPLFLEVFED

[3] = target: T1, Thyroid hormone receptor alpha (Homo sapiens); assay: Antagonist activity at human thyroid hormone receptor alpha-1 expressed in COS1 cells by transactivation assay after 40 hrs
Outline: (§2)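 Same COS-1 transfection (pCMX-hTRα1 or pCDNA-hTRβ1 with (TREpal)₃-TKLUC and pCMVβ) and 40 h treatment in charcoal-dextran FBS medium, 0.5% EtOH final. Compounds were added alongside 3 × 10⁻⁹ M T₃. Luciferase was normalised to β-galactosidase and expressed as percent of the T₃-alone value (100%). Means ± SD, n = 3.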

[4] = target: T2, Thyroid hormone receptor beta (Homo sapiens); assay: Antagonist activity at human thyroid hormone receptor beta-1 expressed in COS1 cells by transactivation assay after 40 hrs; outline: as §2

Row | Compound | Activity [1] | Activity [2] | Activity [3] | Activity [4]
1 | Cc1cc(CC2SC(=O)NC2=O)cc(C)c1N(Cc1ccccc1)c1ccc(O)c(C(C)C)c1 (stereo not drawn) | inactive | inactive | Active | Active
2 | Cc1cc(CC2SC(=O)NC2=O)cc(C)c1N(CC1CC1)c1ccc(O)c(C(C)C)c1 (stereo not drawn) | inactive | inactive | Active | Active
3 | Cc1cc(CC2SC(=O)NC2=O)cc(C)c1N(CC1CCCCC1)c1ccc(O)c(C(C)C)c1 (stereo not drawn) | inactive | inactive | Active | Active

Now from value to compound:

Row | Activity [1] | Activity [2] | Activity [3] | Activity [4] | Compound
4 | inactive | inactive | Active | Active | CC(C)=CCN(c1ccc(O)c(C(C)C)c1)c1c(C)cc(CC2SC(=O)NC2=O)cc1C (stereo not drawn)
5 | inactive | inactive | Active | Active | Cc1cc(CC2SC(=O)NC2=O)cc(C)c1N(CC(C)C)c1ccc(O)c(C(C)C)c1 (stereo not drawn)
6 | Active | Active | inactive | inactive | Cc1cc(CC2SC(=O)NC2=O)cc(C)c1N(C)c1ccc(O)c(C(C)C)c1 (stereo not drawn)
7 | inactive | inactive | Active | Active | CCCCCCN(c1ccc(O)c(C(C)C)c1)c1c(C)cc(CC2SC(=O)NC2=O)cc1C (stereo not drawn)
